# Bioassay records (PubChem BioAssay)
# TRPC4 agonist: activators of mouse TRPC4 channel; Q9QUQ5; HEK293 TRPC4beta/mu-opioid, Fluo4 calcium fluorescence; stronger effect = higher value; B-score at 10 µM; 310,000 compounds, 0.49% hits; AID 2237;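 active = B-score above 5 SD of library B-scores, and initial fluorescence ratio not above library mean plus 5 SD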;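 note: positive B-score marks a calcium rise read as TRPC4 activation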
#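 Assay system: HEK293 stable line with TRPC4beta plus mu-opioid receptor; schedule: 45 min room-temperature Fluo4 loading, 110 s read; technique: kinetic Fluo4 calcium fluorescence; evaluation: integrated baseline-normalised fluorescence ratio, converted to per-well B score; controls: buffer (low) and maximal DAMGO (high)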
# TRPC6 inh: inhibitors of mouse TRPC6 channel. Q61143. HEK293-TRPC6, membrane potential dye, ACh-evoked depolarization; stronger effect = lower value. B-score at 10 µM. 310,000 compounds, 1.1% hits;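 active = B-score under library mean minus 3 SD, initial fluorescence not abnormally high, positive integrated signal ratio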;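 note: B-score derived from integrated fluorescence ratio over the kinetic read; more negative B-score means stronger inhibition of depolarization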
# TRPC4 block: inhibitors of mouse TRPC4 channel. Q9QUQ5. HEK293 TRPC4beta/mu-opioid, DAMGO-evoked Fluo4 calcium flux; stronger effect = lower value. B-score at 10 µM. 300,000 compounds, 0.39% hits. AID 2247;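 active = B-score over 3 SD under the library average, no early fluorescence shift, positive overall ratio signal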
#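 Material: HEK293 cells with stable TRPC4beta plus mu-opioid receptor expression; probe or stimulus: DAMGO in two steps, submaximal then maximal; technique: Fluo4 calcium fluorescence by kinetic imaging, 5 s 1 Hz baseline; measure: integrated fluorescence ratio relative to baseline, converted to per-well B score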
# DNA FID counter: counter-screen for HCV NS3 helicase inhibitors: DNA intercalator displacement; 290,000 compounds, 0.17% hits; inhibition, % at 7.9 µM; DNA fluorescent intercalator displacement, fluorescence; in the data active = inhibition above about 37%;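 note: 0% = vehicle and 100% = reference compound; higher means more ethidium bromide displaced from hairpin DNA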
# TRPC4 PAM: allosterically enhances the mouse TRPC4 cation channel; Q9QUQ5; HEK293 TRPC4beta/mu-opioid, DAMGO EC20, Fluo-4 Ca2+ flux; stronger effect = higher value; B-score at 10 µM; 310,000 compounds, 0.42% hits; AID 2227;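 active = B-score of calcium response area above 5 SD of library B-scores, with initial fluorescence ratio within 5 SD of library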;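 note: B-score of integrated fluorescence ratio over time as area under calcium response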
# TRPC6 act: mouse TRPC6 channel activation | HEK293-TRPC6 membrane potential dye fluorescence; stronger effect = higher value | AID 2550 | Q61143 | B-score at 10 µM | 310,000 compounds, 0.13% hits;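 active = B-score of the integrated fluorescence ratio above library mean plus 3 SD, and starting fluorescence ratio within library mean plus 5 SD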;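 note: higher score means more depolarization so channel activation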
# TRPC4 spec 2: second selectivity test of TRPC6 inhibitors: effect on mouse TRPC4. inhibition, % at 10 µM. 920 compounds, 42% hits. shares compounds with TRPC6 inh. HEK293 TRPC4/MOR, membrane potential dye fluorescence; channel activated by saturating DAMGO dose. AID 2776;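 active = compounds whose fluorescence signal differed from control wells by over 3 SD, either direction, in both duplicate plates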
# TRPC4 spec: tests whether TRPC6 inhibitors also affect mouse TRPC4. shares compounds with TRPC6 inh. HEK293 TRPC4/mu-opioid, membrane potential fluorescence. activity change, negative = inhibition, % at 10 µM. 920 compounds, 61% hits;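 active = rise or fall in signal beyond 3 SD of buffer-only wells in both replicate plates, either sign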;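 note: integrated kinetic ratio of fluorescence range over baseline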
# HEK293 MPD ctr 2-1: second counter-screen for TRPC6 inhibitors: parental HEK293 cells; shares compounds with TRPC6 inh; parental HEK293 membrane potential dye fluorescence; maximal acetylcholine challenge after compound addition; signal change vs control, % at 10 µM; 920 compounds, 31% hits;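 active = membrane potential signal moving either way by over 3 SD of the maximum-effect control, in both duplicate plates, meaning non-specific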
# HEK293 MPD ctr-1: checks TRPC6 inhibitor effects in parental HEK293 cells; shares compounds with TRPC6 inh; parental HEK293 membrane potential dye fluorescence; membrane potential signal change, % at 10 µM; 920 compounds, 60% hits;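 active = membrane potential signal shifting up or down by more than 3 SD of buffer-only wells, on both duplicate plates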
# HEK293 MPD ctr-2: parental HEK293 nonspecific activity of TRPC6 modulators; shares compounds with TRPC6 inh; membrane potential dye fluorescence; membrane potential signal change, % at 10 µM; 2,400 compounds, 51% hits; AID 488924;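 active = membrane potential signal moves up or down beyond 5 SD from buffer-only wells, on both duplicate plates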
# HEK293 MPD ctr 2-2: second check of TRPC6 modulator effects in parental HEK293 cells; shares compounds with TRPC6 inh; membrane potential dye fluorescence; after compound, maximal acetylcholine stimulation; inhibition, % at 10 µM; 2,400 compounds, 14% hits;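 active = membrane potential signal drops by more than 5 SD from the mean control signal, in both duplicate plates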;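 note: plate controls were acetylcholine ECmax control wells for no effect and buffer only wells for full effect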
# TRPC4/MOR mod: tests whether TRPC6 modulators also affect mouse TRPC4. shares compounds with TRPC6 inh. HEK293 TRPC4/mu-opioid, membrane potential fluorescence. percent change from control (negative = decrease, positive = increase), % at 10 µM. 2,400 compounds, 69% hits. AID 488927;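 active = membrane potential signal moved up or down beyond 5 SD of buffer control wells, in both duplicate plates, actives on both sides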;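 note: plate controls were assay buffer wells for no effect and DAMGO maximal-effect wells for full effect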
# TRPC4/MOR inh 2: second check of whether TRPC6 modulators also affect mouse TRPC4. inhibition, % at 10 µM. shares compounds with TRPC6 inh. AID 488928. 2,400 compounds, 55% hits. HEK293 TRPC4/mu-opioid, membrane potential dye fluorescence; stimulated with maximal-effect DAMGO;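 active = drop in membrane potential signal beyond 5 SD of the control wells in both duplicate plates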;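 note: TRPC4 counter screen for TRPC6 hits run under conditions tuned for TRPC6 not TRPC4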
# TRPC6 block conf: mouse TRPC6 inhibitor confirmation. shares compounds with TRPC6 inh. HEK293-TRPC6, membrane potential dye, ACh-evoked depolarization. inhibition, % at 10 µM. 3,300 compounds, 43% hits. AID 488960;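 active = fluorescence ratio falls more than 5 SD below the full-stimulation control mean, in both duplicate runs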;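 note: integrated fluorescence ratio of peak minus minimum over baseline after agonist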
# TRPC6 act conf: mouse TRPC6 activator confirmation. shares compounds with TRPC6 inh. HEK293-TRPC6 membrane potential dye fluorescence, FDSS. activation, % at 10 µM. 2,800 compounds, 11% hits. AID 488961;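 active = ratio signal rise beyond 5 SD above unstimulated control wells' mean, seen in both duplicate runs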;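 note: plate controls were buffer EC0 wells for no effect and acetylcholine ECmax response for full effect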
# An asterisk follows results filed as active; i = inactive; x = no result shown. Rows were chosen to be rich in hits. Some 2.3% of all compounds tested hit in one or more screens of this group.
SMILES,TRPC4 agonist,TRPC6 inh,TRPC4 block,DNA FID counter,TRPC4 PAM,TRPC6 act,HEK293 MPD ctr-2,HEK293 MPD ctr 2-2,TRPC4/MOR mod,TRPC4/MOR inh 2,TRPC6 block conf,TRPC6 act conf,others
CCCn1c2ccccc2c2cnn(CC(=O)NC3CCCC(C)C3C)c(=O)c21 (configuration not stated),i,i,i,-28,i,i,x,x,x,x,x,x,
Cc1cccc(NC(=O)CN(C)S(=O)(=O)c2cccc3nsnc23)c1C,i,-5.5*,i,-5,i,i,i,i,16%*,28%*,i,i,
Cc1nc2ccccc2nc1N1CCC(C)CC1,i,i,i,3,i,i,x,x,x,x,x,x,
C=CCc1cccc(CNc2nc3ccccc3n2C(C)C)c1O,i,i,i,18,i,i,x,x,x,x,x,x,
O=C1C(=O)c2c(C(=O)c3ccccc3)coc2-c2ccccc21,i,-6.2*,i,-3,i,i,-80%*,i,-18%*,72%*,60%*,i,
CC1CCN(CCCNc2cc(NCCO)c([N+](=O)[O-])c3nonc23)CC1,i,-7.2*,i,2,i,i,x,x,x,x,57%*,i,TRPC4 spec 2=i;TRPC4 spec=-29%*;HEK293 MPD ctr 2-1=36%*;HEK293 MPD ctr-1=-454%*
Cc1ccc2cc(CN(CCN3CCCC3)C(=O)Nc3ccccc3)c(=O)[nH]c2c1C,i,-5*,i,32,i,i,i,i,i,54%*,46%*,i,
O=C(NC1CCCC1)C(c1ccncc1)N(CCCN1CCOCC1)C(=O)c1ccc(-c2ccccc2)[nH]1 (configuration not stated),i,-5.1*,i,6,i,i,i,i,i,36%*,i,i,
CCN(CC)CCn1c2ccccc2c2cnc(N)c(C#N)c21,i,-7.2*,-6*,50*,i,i,x,x,x,x,i,i,TRPC4 spec 2=i;TRPC4 spec=-12%*;HEK293 MPD ctr 2-1=i;HEK293 MPD ctr-1=-198%*
Cc1cc(N2CCOCC2)nc2ccc(NC(=O)CCC(=O)N3CCN(c4ccc(F)cc4)CC3)cc12,i,i,i,-5,i,i,x,x,x,x,x,x,
COc1ccc(CCn2c(=N)c(C(=O)NC3CCCC3)cc3c(=O)n4ccccc4nc32)cc1,i,-6.5*,i,15,i,i,169%*,114%*,26%*,86%*,64%*,i,
